According to PubChem BioAssay:
Activity calls are given as the source filed them.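 How the source made its calls, unless noted: active means NADPH fluorescence slope more negative than the mean of all samples by about 3 SD, 99.7% confidence; inactive means the rest.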

Experiments:
[1] = inhibitors of TNFa-induced NFkB p65 translocation, primary screen, imaging, HUVEC, MLSMR starter and 10KST1 sets (AID 438;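 active means inhibition above 20% together with a positive visual image hit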;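 further: compound added about 3h40 before a 20 min TNFalpha stimulation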;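 on inhibition: signal is the nuclear over cytoplasmic p65 intensity ratio per well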); settings: HUVEC TNFa-induced p65 nuclear translocation; cell count: measured here: nuclei count (cytotoxicity indicator), at 2.08 µM; inhibition: at 2 µM, stronger effect = higher value, 0% TNFa-plus-vehicle, 100% no-TNFa wells
[2] = inhibitors of E-selectin induction by TNFa, primary screen, imaging, HUVEC, immunofluorescence, MLSMR starter and 10KST1 sets (AID 487;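 active means visually confirmed hit in the image check and inhibition above 20%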;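 on inhibition: signal is fraction of cell area covered by stained E-selectin grains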;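 on nuclei count: 100% = median nuclei count of all wells on the same plate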); settings: HUVEC TNFalpha-induced E-selectin immunofluorescence imaging, at 2 µM; inhibition: stronger effect = higher value; nuclei count: measured here: cell number, toxicity
[3] = DUSP6 inhibitors restoring Erk phosphorylation by chemical complementation, primary imaging in DUSP6-transfected HeLa (AID 609;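 active means compounds giving at least 50% inhibition in the cell-based MKP-3 phosphatase rescue imaging test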;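 on inhibition: phospho-Erk level distribution per well compared with pooled transfected vehicle control wells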); settings: HeLa MKP-3 transfected, phospho-Erk imaging KS statistic, at 10 µM, cells stimulated with TPA for 15 min
[4] = target: Dual specificity protein phosphatase 6 (Homo sapiens) (UniProt Q16828); assay: as above; settings: HeLa MKP-3 transfected, phospho-Erk imaging KS statistic; at 10 µM; stronger effect = higher value; cells stimulated with TPA for 15 min
[5] = target: Voltage-gated potassium channel subunit beta-2 (Rattus norvegicus) (UniProt P62483); assay: KvBeta enzyme negative modulators, primary screen, biochemical, NADPH fluorescence (AID 622;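 active means fluorescence slope higher than the sample average by over 3 SD, cut at about -0.22 in these data, passing the limit was not always enough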;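 further: slope of raw intensity against log time taken from 70 to 1610 s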); settings: recombinant KvBeta, 4-cyanobenzaldehyde reduction, at 10 µM, stronger effect = higher value
[6] = target: Voltage-gated potassium channel subunit beta-2 (Rattus norvegicus) (UniProt P62483); assay: KvBeta positive modulators, primary screen, biochemical, NADPH fluorescence (AID 623); settings: Recombinant KvBeta, NADPH fluorescence decrease slope, 10 min; at 10 µM; stronger effect = lower value;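 further: fluorescence intensity change per second fitted from 20 to 320 s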
[7] = target: Alpha-2C adrenergic receptor (Homo sapiens) (UniProt P18825); assay: modulators of alpha2C/GIRK thallium flux, primary screen, cell-based, HEK293 alpha2C/GIRK1/2 (AID 624;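 active means fluorescence slope after compound addition differing from the mean of all screened samples at 99.7% confidence, in either direction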;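 further: slope of fluorescence ratio to pre-addition baseline per second over 15 to 24 s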); settings: thallium flux BTC fluorescence, at 10 µM, actives lie on both sides
[8] = inhibitors of larval lipid processing in zebrafish, primary screen, whole organism, PED6 fluorescence, gall bladder and intestine (AID 686;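 active means a full or partial loss of lipid-probe fluorescence in the fish gall bladder, intestine or both, judged by eye; inactive means no fluorescence loss, or compound toxic to the fish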;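 further: larvae 5 to 7 days old with five fish per well; signal comes from phospholipase A2 cleavage of quenched PED6 carried via bile; overnight exposure to compound and PED6 before scoring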); settings: Zebrafish larvae PED6 lipid processing, fluorescence scoring; screened at 20 µM (by protocol)
Procedure, shortened: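 system = live zebrafish larvae aged 5-7 days, whole organism | probe or stimulus = ingested quenched lipid PED6 at 100 nM | doses = 20 µM single dose | timing = overnight exposure | detection = fluorescence microscopy with visual scoring of gall bladder and intestine | read-out = visual per-well fluorescence inhibition score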

[9] = inhibitors of Chlamydomonas gravitaxis, primary screen, whole organism, Chlamydomonas reinhardtii, WT vs cilia-less mutant, absorbance, 96-well (AID 463189;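 active means inhibition at or above 50% relative to wild type and mutant plate controls; inactive means inhibition below 50%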;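 further: 0% = wild type cc124 cells in DMSO and 100% = ciliumless bld1 mutant cells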); settings: OD600 absorbance, 2 days, at 10 µM, stronger effect = higher value
[10] = measured here: cell density z-score
[11] = measured here: nuclear c-Myc green intensity z-score
[12] = measured here: nuclear pErk red intensity z-score, stronger effect = higher value

Chain of Voltage-gated potassium channel subunit beta-2 (Rattus norvegicus) (P62483 whole entry, looked up): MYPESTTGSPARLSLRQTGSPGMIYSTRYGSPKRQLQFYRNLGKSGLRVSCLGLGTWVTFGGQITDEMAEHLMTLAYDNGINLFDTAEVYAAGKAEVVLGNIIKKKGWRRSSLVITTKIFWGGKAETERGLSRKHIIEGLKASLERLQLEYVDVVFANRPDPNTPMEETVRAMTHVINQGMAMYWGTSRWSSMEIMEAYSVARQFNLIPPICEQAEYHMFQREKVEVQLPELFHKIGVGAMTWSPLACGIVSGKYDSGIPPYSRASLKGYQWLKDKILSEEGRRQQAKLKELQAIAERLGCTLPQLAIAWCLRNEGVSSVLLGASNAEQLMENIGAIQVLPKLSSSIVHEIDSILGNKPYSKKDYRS
Chain of Dual specificity protein phosphatase 6 (Homo sapiens) (Q16828 whole entry, looked up): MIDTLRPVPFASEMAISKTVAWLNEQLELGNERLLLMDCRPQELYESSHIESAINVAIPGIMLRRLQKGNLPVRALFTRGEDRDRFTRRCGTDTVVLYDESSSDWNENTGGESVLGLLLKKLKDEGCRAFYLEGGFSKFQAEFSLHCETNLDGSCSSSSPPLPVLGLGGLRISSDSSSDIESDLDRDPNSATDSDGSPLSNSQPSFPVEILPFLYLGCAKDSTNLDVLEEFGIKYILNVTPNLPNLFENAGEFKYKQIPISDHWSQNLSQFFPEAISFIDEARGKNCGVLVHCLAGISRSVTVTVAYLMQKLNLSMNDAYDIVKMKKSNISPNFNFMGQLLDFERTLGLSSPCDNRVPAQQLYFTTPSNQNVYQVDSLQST
Chain of Alpha-2C adrenergic receptor (Homo sapiens) (P18825 whole entry, looked up): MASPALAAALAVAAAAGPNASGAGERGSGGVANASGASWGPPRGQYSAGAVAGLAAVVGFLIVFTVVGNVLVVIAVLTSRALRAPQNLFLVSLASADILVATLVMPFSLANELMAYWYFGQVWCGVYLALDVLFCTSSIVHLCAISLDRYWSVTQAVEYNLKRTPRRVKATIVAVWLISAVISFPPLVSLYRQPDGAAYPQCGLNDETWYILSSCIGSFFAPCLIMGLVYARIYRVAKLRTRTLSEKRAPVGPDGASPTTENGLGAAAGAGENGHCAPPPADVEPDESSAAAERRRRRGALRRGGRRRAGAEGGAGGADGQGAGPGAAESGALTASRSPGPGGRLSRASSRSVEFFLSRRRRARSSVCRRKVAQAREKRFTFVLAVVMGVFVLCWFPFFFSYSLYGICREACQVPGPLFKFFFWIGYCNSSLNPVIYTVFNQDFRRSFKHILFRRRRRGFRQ

| Compound | cell count [1] | inhibition [1] | inhibition [2] | nuclei count [2] [%] | z-score [3, 10] | z-score [3, 11] | z-score [3, 12] | inhibition [4] | fluorescence slope [5] | NADPH fluorescence slope [6] | slope [7] | outcome [8] | inhibition [9] |
| --- | --- | --- | --- | --- | --- | --- | --- | --- | --- | --- | --- | --- | --- |
| CCCCNC(=O)C(C#N)c1nc2ccccc2nc1N1CCN(c2ccccc2F)CC1 (stereo not given) | 406 | 7.2% (inactive) | -12% (inactive) | 105 | -0.801 | -1.22 | 0.341 | -1.12% (inactive) | -0.475 (inactive) | -3.8e-05 (inactive) | 0.00688 (inactive) | inactive | 6.61% (inactive) |
| CC1(C)Cc2nc(N)c(C(=O)NCCO)cc2CO1 | 668 | -10.5% (inactive) | 15.2% (inactive) | 184 | -0.73 | 0.225 | 0.421 | -3.98% (inactive) | -0.476 (inactive) | -3e-05 (inactive) | 0.00417 (inactive) | inactive | 6.5% (inactive) |
| CCOc1cccc(-c2nnc3sc(COc4ccccc4)nn23)c1 | 537 | -7.5% (inactive) | 40.9% (inactive) | 91.9 | 1.73 | -0.94 | -0.568 | -4.27% (inactive) | -0.433 (inactive) | -9.6e-05 (inactive) | 0.00533 (inactive) | inactive | 17.6% (inactive) |
| CC1(C)CC(=O)C2=C(C1)N(Cc1ccco1)C(=O)C2(O)C(F)(F)F (stereo not given) | 502 | -2.4% (inactive) | -124% (inactive) | 132 | -0.0541 | -0.87 | -0.763 | -12.3% (inactive) | -0.467 (inactive) | -6.1e-05 (inactive) | 0.00641 (inactive) | inactive | 20.3% (inactive) |
| CC(C)CN1C(=O)NC(NC(=O)c2cccnc2)(C(F)(F)F)C1=O (stereo not given) | 488 | -2.8% (inactive) | -106% (inactive) | 130 | 0.462 | -0.157 | -1.2 | 1.75% (inactive) | -0.505 (inactive) | -7.1e-06 (inactive) | 0.00612 (inactive) | inactive | -0.985% (inactive) |
| Cc1sccc1C1C(C#N)=C(N)SC(N)=C1C#N | 693 | -19.1% (inactive) | -22.1% (inactive) | 167 | 0.12 | -0.636 | 1.06 | 16% (inactive) | -0.345 (inactive) | -2.2e-05 (inactive) | 0.00967 (inactive) | inactive | -2.96% (inactive) |
| Cc1nnc2c(NC(C)C)nc3ccccc3n12 | 381 | -8.4% (inactive) | -63% (inactive) | 137 | 0.584 | -0.494 | -1.32 | 22.7% (inactive) | -0.382 (inactive) | -5.9e-05 (inactive) | 0.0077 (inactive) | inactive | 29.1% (inactive) |
| C=COC(=O)CSc1nc(-c2cccs2)ccc1C#N | 659 | -10.8% (inactive) | -26.9% (inactive) | 152 | -1.42 | 1.7 | 0.138 | -5.62% (inactive) | -0.385 (inactive) | -2.3e-06 (inactive) | 0.0065 (inactive) | inactive | 8.37% (inactive) |
| Cc1cc(C)c(NC(=O)OCCN2CCOCC2)c(C)c1 | 581 | -17.3% (inactive) | -82.2% (inactive) | 168 | -0.0769 | -0.6 | 1.06 | 3.56% (inactive) | -0.468 (inactive) | -7.1e-05 (inactive) | 0.00577 (inactive) | inactive | 19.8% (inactive) |
| Cn1c(=O)oc2cc(C(=O)c3ccccc3)ccc21 | 442 | -7.7% (inactive) | -42.8% (inactive) | 177 | 0.0253 | -0.374 | -0.71 | 1.04% (inactive) | -0.332 (inactive) | -3.5e-05 (inactive) | 0.00473 (inactive) | inactive | -6.29% (inactive) |
| CCOC(=O)CC(=O)CSc1nc2c(cc1C#N)CCCCC2 | 510 | -8.3% (inactive) | -29.1% (inactive) | 114 | -0.0989 | -0.82 | 0.239 | 6.51% (inactive) | -0.342 (inactive) | -3e-05 (inactive) | 0.00873 (inactive) | inactive | 12.7% (inactive) |
| O=C(O)c1cnn2c(C(F)(F)F)cc(-c3ccco3)nc12 | 416 | 1.3% (inactive) | -45.3% (inactive) | 96.3 | 1.16 | -0.0109 | -0.464 | 9.39% (inactive) | -0.48 (inactive) | -7.9e-05 (inactive) | 0.005 (inactive) | inactive | 17.4% (inactive) |
| CCOc1nc(SCCOc2ccc(C)cc2)nc(N(C)C)n1 | 346 | -10.2% (inactive) | -115% (inactive) | 91.5 | 2.72 | -0.00429 | -0.85 | 22.8% (inactive) | -0.474 (inactive) | 3.1e-05 (inactive) | 0.0074 (inactive) | inactive | 30.3% (inactive) |
| Cc1ccc2c(c1)C(CCN)C(=O)N2Cc1ccccc1 (stereo not given) | 622 | -12.2% (inactive) | -11.3% (inactive) | 154 | 0.106 | 0.432 | 0.437 | -15% (inactive) | -0.424 (inactive) | -3.4e-05 (inactive) | 0.00511 (inactive) | inactive | 9.26% (inactive) |
| Clc1ccc2[nH]c3c(NCCCN4CCOCC4)ncnc3c2c1 | 471 | -7.1% (inactive) | -31.4% (inactive) | 102 | -0.293 | -0.352 | 1.38 | -13.3% (inactive) | -0.52 (inactive) | 6.4e-06 (inactive) | 0.00501 (inactive) | inactive | -7.19% (inactive) |
| CCOC(=O)C1=C(C)NC(=O)NC1c1ccc2c(c1)OCO2 (stereo not given) | 603 | -9.5% (inactive) | -11.9% (inactive) | 154 | 0.562 | 0.385 | -0.648 | -13.3% (inactive) | -0.387 (inactive) | -7.4e-05 (inactive) | 0.00581 (inactive) | inactive | -6.75% (inactive) |
| Oc1ccc(C=Nc2ccc3ncccc3c2)c(O)c1 | 490 | -5.8% (inactive) | -113% (inactive) | 117 | 1.18 | -0.733 | -0.981 | 3.66% (inactive) | -0.477 (inactive) | -3.5e-05 (inactive) | 0.00388 (inactive) | inactive | -13.6% (inactive) |
| COC(=O)C(NC(C)=O)(Nc1ccc(Br)cc1)C(=O)OC | 485 | -1.7% (inactive) | -127% (inactive) | 153 | 0.275 | 0.746 | -1.04 | 18.2% (inactive) | -0.537 (inactive) | -1.5e-05 (inactive) | 0.00456 (inactive) | inactive | -10.2% (inactive) |
| Fc1ccc(OCCOCCNCC2CCCO2)cc1 (stereo not given) | 369 | 0.4% (inactive) | -35.4% (inactive) | 84.5 | 0.189 | 0.788 | 0.463 | 15.1% (inactive) | -0.557 (inactive) | -4.4e-05 (inactive) | 0.00452 (inactive) | inactive | 43.6% (inactive) |
| COC(=O)c1cc(Br)c(=O)n(Cc2ccc3c(c2)OCO3)c1 | 533 | 2.2% (inactive) | -141% (inactive) | 135 | 0.138 | 0.394 | 1.32 | -14% (inactive) | -0.501 (inactive) | -4.4e-05 (inactive) | 0.00422 (inactive) | inactive | 110% (active) |
| Cc1cc(OCCN2CCOCC2)nc2ccccc12 | 358 | -29.5% (inactive) | -231% (inactive) | 135 | 0.234 | -1.97 | -1.2 | -10.5% (inactive) | -0.431 (inactive) | -9.4e-05 (inactive) | 0.00613 (inactive) | inactive | 22.7% (inactive) |
| Cc1nc(-c2cn[nH]c2)c2cc(C)oc2n1 | 599 | -33.9% (inactive) | -51.1% (inactive) | 120 | -2.18 | 1.64 | 0.464 | -2.07% (inactive) | -0.491 (inactive) | -0.00022 (inactive) | 0.00453 (inactive) | inactive | -8.8% (inactive) |
| CCOc1cccc(C2C(C#N)=C(N)Oc3cc(C)oc(=O)c32)c1OCC (stereo not given) | 362 | -24.9% (inactive) | -67.3% (inactive) | 143 | 0.354 | -0.768 | 1.02 | 8.76% (inactive) | -0.441 (inactive) | -0.000143 (inactive) | 0.00434 (inactive) | inactive | 10.1% (inactive) |
| COc1ccc(-c2oc3ncn4nc(Cc5ccccc5)nc4c3c2-c2ccc(OC)cc2)cc1 | 561 | -7.8% (inactive) | -106% (inactive) | 175 | 0.18 | 0.751 | 0.443 | -6.06% (inactive) | -0.319 (inactive) | -1.7e-05 (inactive) | 0.0116 (inactive) | inactive | -5.31% (inactive) |
| Cn1c(=O)c2c(nc(OCc3cccnc3)n2Cc2ccccc2)n(C)c1=O | 599 | 8.2% (inactive) | 3.5% (inactive) | 138 | 1.08 | -0.258 | 0.62 | -2.91% (inactive) | -0.517 (inactive) | -0.000111 (inactive) | 0.00473 (inactive) | inactive | -5.51% (inactive) |
